Measured values taken from PMC12177174 (iScience, 2025).
Where “and” joins values, the source holds several entries; their conditions need not be identical. Equal entries are not always repeated.

Key:
[1] = Human PK, dose-to-man and exposure predictions; settings: 15 mg once daily
Wnt16 = test: Serum high-throughput proteomics; format: in vivo, homo sapiens; settings: study day 16
AXIN2 mRNA [2] = test: Target engagement: AXIN2 mRNA; format: in vivo, homo sapiens; settings: skin
Procedure, shortened: (§1)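 Hair follicles (2 mm micropunch) and skin biopsies (4 mm) were taken from the lower back of the head on day −1 and on day 16, 8 ± 2 h after the last of 14 consecutive once-daily doses. AXIN2 mRNA was measured by qRT-PCR and normalized to the geometric mean of HPRT1, IPO8 and POLR2A. Fold change from baseline was calculated by 2^−ΔΔCt, versus 8 pooled placebo participants.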

[3] = Pharmacokinetics Part 2, once daily oral dosing, plasma and urine; format: in vivo, homo sapiens
Procedure, shortened: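 Oral test compound or placebo was given once each morning at 5, 15 or 20 mg on day 1 and days 3–16. Plasma was sampled over 48 h after the day 1 dose and after the day 16 dose, with troughs pre-dose on days 4, 5, 6, 9 and 12. Urine was collected in intervals on days 1 and 16. Quantitation was by LC-MS/MS after protein precipitation.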

P1NP = test: Serum bone turnover biomarker P1NP; format: in vivo, homo sapiens; settings: 15 mg QD for 14 days
Procedure, shortened: (§2)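 Participants got test compound (5, 15 or 20 mg) or placebo once daily on day 1 and days 3–16. Serum was drawn at screening and pre-dose on days 1, 5, 7, 12 and 16, and on days 22 (±1) and 45 (±2), at the same time as baseline. CTX-1, P1NP and osteocalcin were measured by electrochemiluminescence immunoassay and BSAP by sandwich ELISA. Results are percent change from baseline versus pooled placebo.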

CTX-1 = test: Serum bone turnover biomarker CTX-1; format: in vivo, homo sapiens
Procedure, shortened: as §2

AXIN2 mRNA [4] = test: Target engagement: AXIN2 mRNA; format: in vivo, homo sapiens; settings: hair follicle
Procedure, shortened: as §1

Phase 1 Part 2 = format: in vivo, homo sapiens
Procedure, shortened: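 Healthy adults got test compound (5, 15 or 20 mg) or placebo once daily on day 1 and days 3–16. The first cohort had 6 active and 2 placebo; later cohorts had 8 active and 3 placebo, each starting with a 2:1 sentinel group. Participants were discharged day 19, with follow-up 6 ± 1 and 29 ± 2 days after the last dose. Events were graded by CTCAE, with investigator-assessed relatedness. Placebo was pooled.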

[5] = all dose levels, after 14 consecutive days of dosing

In the case of `Cc1cc(-c2nccc3c2ccn3CC(=O)Nc2ccc(-c3cnccn3)cn2)ccn1` [AZD5055], the “predicted continuous inhibition of Porcupine across the dosing interval” value [1] is reported as greater than 75%, the “predicted trough AZD5055 concentration” value ([1]; 3-fold in vitro IC50) is reported as 0.023 µmol/L and the “Serum Wnt16 levels” value (Wnt16) is reported as “reduced on study day 16 at the 15 and 20 mg AZD5055 dose levels”. The “reduction of median AXIN2 mRNA levels” value (AXIN2 mRNA [2]; 15 and 20 mg cohorts) was 50%–60%, the “AXIN2 mRNA expression vs placebo-treated participants” value (AXIN2 mRNA [2]; [5]) was “significantly reduced from baseline” and the “Dose proportionality of systemic exposure” value ([3]; after 14 consecutive days of once daily treatment, 5-20 mg) was “increased in a dose-proportional manner”. The mean terminal half-life ([3]; following repeated once daily dosing) was 12 to 17 h, the “AZD5055 dose excreted unchanged in urine” value ([3]; in vivo) was “Approximately 3%” and the mean renal clearance ([3]; in vivo) was 0.2 to 0.3 L/h. The “Steady state conditions in plasma reached” value ([3]; once daily dosing) was no more than 5 doses, the accumulation ratio ([3]; once daily dosing) was no more than 2 and the “estimated decrease in serum P1NP compared with the placebo group” value (P1NP) was 56.3%. The “estimated increase in serum CTX-1 compared with the placebo group” value (CTX-1; 15 mg QD for 14 days) was 17.5%, the “estimated increase in serum CTX-1 compared with the placebo group” value (CTX-1; 20 mg QD for 14 days) was 32.8% and the “reduction of median AXIN2 mRNA levels” value (AXIN2 mRNA [4]; 15 and 20 mg cohorts) was 50%–60%. For the same compound, the “AXIN2 mRNA expression vs placebo-treated participants” value (AXIN2 mRNA [4]; [5]) was “significantly reduced from baseline”, the “Any TEAE leading to discontinuation of IMP” value (Phase 1 Part 2; Part 2, 5 mg QD, N=8) was 2 n (%) and the “Any TEAE leading to discontinuation of IMP” value (Phase 1 Part 2; Part 2, 15 mg QD, N=9) was 1 n (%). For the same compound, the “Any TEAE possibly related to the IMP (as assessed by investigator)” value (Phase 1 Part 2; Part 2 MAD pooled, N=26) was 7 (26.9%) n (%), the Abdominal pain upper (Phase 1 Part 2; Part 2 MAD pooled, n=26) was 0 n (%) and the Application site scab (Phase 1 Part 2; Part 2 MAD pooled, n=26) was 0 n (%). For the same compound, the Breath odor (Phase 1 Part 2; Part 2 MAD pooled, n=26) was 1 (3.8) n (%), the Cardiac disorders (Phase 1 Part 2; Part 2 MAD pooled, n=26) was 2 (7.7) n (%) and the Coronavirus infection (Phase 1 Part 2; Part 2 MAD pooled, n=26) was 1 (3.8) n (%). The Cough (Phase 1 Part 2; Part 2 MAD pooled, n=26) was 0 n (%), the Dermatitis contact (Phase 1 Part 2; Part 2 MAD pooled, n=26) was 0 n (%) and the Dizziness (Phase 1 Part 2; Part 2 MAD pooled, n=26) was 0 n (%). For the same compound, the Dysgeusia (Phase 1 Part 2; Part 2 MAD pooled, n=26) was 2 n (%) and 2 (7.7) n (%), the Epistaxis (Phase 1 Part 2; Part 2 MAD pooled, n=26) was 1 (3.8) n (%) and the Erythema (Phase 1 Part 2; Part 2 MAD pooled, n=26) was 1 (3.8) n (%). For the same compound, the Eye disorders (Phase 1 Part 2; Part 2 MAD pooled, n=26) was 2 (7.7) n (%), the Folliculitis (Phase 1 Part 2; Part 2 MAD pooled, n=26) was 1 (3.8) n (%) and the Gastrointestinal disorders (Phase 1 Part 2; Part 2 MAD pooled, n=26) was 1 (3.8) n (%). The “General disorders and administration site conditions” value (Phase 1 Part 2; Part 2 MAD pooled, n=26) was 11 (42.3) n (%), the Headache (Phase 1 Part 2; Part 2 MAD pooled, n=26) was 5 (19.2) n (%) and the Infections and infestations (Phase 1 Part 2; Part 2 MAD pooled, n=26) was 2 (7.7) n (%). The “Injury, poisoning and procedural complications” value (Phase 1 Part 2; Part 2 MAD pooled, n=26) was 5 (19.2) n (%), the Limb injury (Phase 1 Part 2; Part 2 MAD pooled, n=26) was 1 (3.8) n (%) and the “Medical device site dermatitis” value (Phase 1 Part 2; Part 2 MAD pooled, n=26) was 11 (42.3) n (%). For the same compound, the Nasal discomfort (Phase 1 Part 2; Part 2 MAD pooled, n=26) was 1 (3.8) n (%), the Nausea (Phase 1 Part 2; Part 2 MAD pooled, n=26) was 0 n (%) and the Nervous system disorders (Phase 1 Part 2; Part 2 MAD pooled, n=26) was 7 (26.9) n (%). The “Participants with ≥1 TEAE” value (Phase 1 Part 2; Part 2 MAD pooled, n=26) was 21 (80.8%) n (%) and 21 (80.8) n (%), the “Participants with ≥1 TEAE of grade 1 severity” value (Phase 1 Part 2; Part 2 MAD pooled, n=26) was 16 (61.5%) n (%) and 16 (61.5) n (%) and the “Participants with ≥1 TEAE of grade 2 severity” value (Phase 1 Part 2; Part 2 MAD pooled, n=26) was 5 (19.2%) n (%) and 5 (19.2) n (%). For the same compound, the “Participants with ≥1 TEAE of grade 3 severity” value (Phase 1 Part 2; Part 2 MAD pooled, n=26) was 0 n (%), the “Participants with ≥1 TESAE” value (Phase 1 Part 2; Part 2 MAD pooled, n=26) was 0 n (%) and the Photophobia (Phase 1 Part 2; Part 2 MAD pooled, n=26) was 1 (3.8) n (%). For the same compound, the Post procedural erythema (Phase 1 Part 2; Part 2 MAD pooled, n=26) was 1 (3.8) n (%), the Post procedural inflammation (Phase 1 Part 2; Part 2 MAD pooled, n=26) was 1 (3.8) n (%) and the Procedural pain (Phase 1 Part 2; Part 2 MAD pooled, n=26) was 2 (7.7) n (%). For the same compound, the “Respiratory, thoracic and mediastinal disorders” value (Phase 1 Part 2; Part 2 MAD pooled, n=26) was 2 (7.7) n (%), the “Sensation of foreign body” value (Phase 1 Part 2; Part 2 MAD pooled, n=26) was 1 (3.8) n (%) and the Skin abrasion (Phase 1 Part 2; Part 2 MAD pooled, n=26) was 1 (3.8) n (%). For the same compound, the “Skin and subcutaneous tissue disorders” value (Phase 1 Part 2; Part 2 MAD pooled, n=26) was 1 (3.8) n (%), the Suture rupture (Phase 1 Part 2; Part 2 MAD pooled, n=26) was 0 n (%) and the Ventricular tachycardia (Phase 1 Part 2; Part 2 MAD pooled, n=26) was 2 (7.7) n (%). The “Vessel puncture site haematoma” value (Phase 1 Part 2; Part 2 MAD pooled, n=26) was 0 n (%), the Vision blurred (Phase 1 Part 2; Part 2 MAD pooled, n=26) was 1 (3.8) n (%) and the Vomiting (Phase 1 Part 2; Part 2 MAD pooled, n=26) was 0 n (%).
